Reference: ChEMBL document CHEMBL4049394, “Desing and synthesis of potent anti-Trypanosoma cruzi agents new thiazoles derivatives which induce apoptotic parasite death” (Eur J Med Chem, 2017)

Legend:
Trypanosoma cruzi [1] = experiment: Induction of apoptosis in bloodstream trypomastigote stage of Trypanosoma cruzi Y infected in monkey LLC-MK2 cells assessed as late apoptotic cells at 1.2 uM measured after 24 hrs by Annexin-V-FITC/propidium iodide staining based flow cytometric method (reference value: 0.27%); type: functional
Trypanosoma cruzi [2] = experiment: Induction of apoptosis in bloodstream trypomastigote stage of Trypanosoma cruzi Y infected in monkey LLC-MK2 cells assessed as early apoptotic cells at 1.2 uM measured after 24 hrs by Annexin-V-FITC/propidium iodide staining based flow cytometric method (reference value: 0.31%); type: functional
Trypanosoma cruzi [3] = experiment: Potency index, ratio of benznidazole CC50 to compound CC50 for bloodstream trypomastigote stage of Trypanosoma cruzi Y infected in monkey LLC-MK2 cells; type: functional
Trypanosoma cruzi [4] = experiment: Induction of apoptosis in bloodstream trypomastigote stage of Trypanosoma cruzi Y infected in monkey LLC-MK2 cells assessed as necrotic cells at 2.4 uM measured after 24 hrs by Annexin-V-FITC/propidium iodide staining based flow cytometric method (reference value: 0.014%); type: functional
Trypanosoma cruzi [5] = experiment: Antitrypanosomal activity against bloodstream trypomastigote stage of Trypanosoma cruzi Y infected in monkey LLC-MK2 cells measured after 24 hrs by neubauer chamber method; type: functional; conditions: LLC-MK2, in Primates
Procedure, shortened: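 Y strain trypomastigotes taken from LLC-MK2 culture supernatant and held in RPMI-1640 with 10% FBS. Seeded at 4×10^5 cells/well and treated in triplicate for 24 h at 37 °C, 5% CO2. Motile parasites counted in a Neubauer chamber against untreated wells. IC50 by nonlinear regression from at least seven concentrations. Experiment repeated; SD < 10% of mean required.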

Trypanosoma cruzi [6] = experiment: Induction of apoptosis in bloodstream trypomastigote stage of Trypanosoma cruzi Y infected in monkey LLC-MK2 cells assessed as viable cells at 1.2 uM measured after 24 hrs by Annexin-V-FITC/propidium iodide staining based flow cytometric method (reference value: 99.4%); type: functional
Trypanosoma cruzi [7] = experiment: Antitrypanosomal activity against Trypanosoma cruzi Dm28c epimastigotes measured after 4 to 5 days by neubauer chamber method; type: functional
Procedure, shortened: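 Dm28c epimastigotes in LIT with 10% FBS, 1% hemin and gentamycin at 27 °C. Seeded at 10^6 cells/well and treated in triplicate for 4 days (table footnote: 5 days). Parasites counted in a Neubauer chamber against untreated wells as 100%. IC50 by nonlinear regression from at least five concentrations. Experiment repeated; only values with SD < 10% of mean kept.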

Trypanosoma cruzi [8] = experiment: Induction of apoptosis in bloodstream trypomastigote stage of Trypanosoma cruzi Y infected in monkey LLC-MK2 cells assessed as early apoptotic cells at 2.4 uM measured after 24 hrs by Annexin-V-FITC/propidium iodide staining based flow cytometric method (reference value: 0.31%); type: functional
Trypanosoma cruzi [9] = experiment: Induction of apoptosis in bloodstream trypomastigote stage of Trypanosoma cruzi Y infected in monkey LLC-MK2 cells assessed as late apoptotic cells at 2.4 uM measured after 24 hrs by Annexin-V-FITC/propidium iodide staining based flow cytometric method (reference value: 0.27%); type: functional
Trypanosoma cruzi [10] = experiment: Potency index, ratio of benznidazole CC50 to compound CC50 for Trypanosoma cruzi Dm28c epimastigotes; type: functional
[11] = Selectivity index, ratio of highest non-cytotoxic concentration for mouse J774A.1 cells to CC50 for bloodstream trypomastigote stage of Trypanosoma cruzi Y infected in monkey LLC-MK2 cells; type: toxicity, cell-based; conditions: read-out: Selectivity Index
Procedure, shortened: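 Selectivity index is the highest non-cytotoxic concentration in J774A.1 macrophages divided by the 50% value against Y strain trypomastigotes measured after 24 h.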

[12] = molecular target: Cruzipain (Trypanosoma cruzi) (UniProt P25779); experiment: Inhibition of Trypanosoma cruzi cruzain at 50 uM using Z-phe-Arg-aminomethylcoumarin as substrate pretreated for 10 mins measured for 5 mins by fluorometric method relative to control
Procedure, shortened: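 Cruzain at 0.5 nM in 0.1 M sodium acetate pH 5.5 with 0.1 mM β-mercaptoethanol and 0.01% Triton X-100. Compound screened at 50 µM after a 10-min preincubation with enzyme, then 2.5 µM Z-FR-AMC added. AMC fluorescence (ex 340/em 440 nm) followed for 5 min. Activity taken from initial rates relative to a DMSO control. Two independent experiments, each in triplicate.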

Trypanosoma cruzi [13] = experiment: Induction of apoptosis in bloodstream trypomastigote stage of Trypanosoma cruzi Y infected in monkey LLC-MK2 cells assessed as viable cells at 2.4 uM measured after 24 hrs by Annexin-V-FITC/propidium iodide staining based flow cytometric method (reference value: 99.4%); type: functional
[14] = Cytotoxicity against mouse J774A.1 cells after 24 to 72 hrs by MTT assay; type: cell-based, J774.A1; conditions: read-out: MNCC
Procedure, shortened: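 J774A.1 macrophages in DMEM with 10% heat-inactivated FBS at 37 °C, 5% CO2. Seeded at 1×10^5 cells/well, 24 h preincubation, then compounds at 1–100 µg/mL for 72 h (table footnote: viability at 24 h). MTT 2 h, formazan dissolved in DMSO, absorbance read at 570 nm. Highest non-cytotoxic concentration reported.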

Trypanosoma cruzi [15] = experiment: Induction of apoptosis in bloodstream trypomastigote stage of Trypanosoma cruzi Y infected in monkey LLC-MK2 cells assessed as necrotic cells at 1.2 uM measured after 24 hrs by Annexin-V-FITC/propidium iodide staining based flow cytometric method (reference value: 0.014%); type: functional
Trypanosoma cruzi [16] = experiment: Induction of apoptosis in bloodstream trypomastigote stage of Trypanosoma cruzi Y infected in monkey LLC-MK2 cells assessed as necrotic cells at 2.5 uM measured after 24 hrs by Annexin-V-FITC/propidium iodide staining based flow cytometric method (reference value: 0.014%); type: functional
Trypanosoma cruzi [17] = experiment: Induction of apoptosis in bloodstream trypomastigote stage of Trypanosoma cruzi Y infected in monkey LLC-MK2 cells assessed as necrotic cells at 5 uM measured after 24 hrs by Annexin-V-FITC/propidium iodide staining based flow cytometric method (reference value: 0.014%); type: functional
Trypanosoma cruzi [18] = experiment: Induction of apoptosis in bloodstream trypomastigote stage of Trypanosoma cruzi Y infected in monkey LLC-MK2 cells assessed as late apoptotic cells at 2.5 uM measured after 24 hrs by Annexin-V-FITC/propidium iodide staining based flow cytometric method (reference value: 0.27%); type: functional
Trypanosoma cruzi [19] = experiment: Induction of apoptosis in bloodstream trypomastigote stage of Trypanosoma cruzi Y infected in monkey LLC-MK2 cells assessed as early apoptotic cells at 2.5 uM measured after 24 hrs by Annexin-V-FITC/propidium iodide staining based flow cytometric method (reference value: 0.31%); type: functional
Trypanosoma cruzi [20] = experiment: Induction of apoptosis in bloodstream trypomastigote stage of Trypanosoma cruzi Y infected in monkey LLC-MK2 cells assessed as early apoptotic cells at 5 uM measured after 24 hrs by Annexin-V-FITC/propidium iodide staining based flow cytometric method (reference value: 0.31%); type: functional
Trypanosoma cruzi [21] = experiment: Induction of apoptosis in bloodstream trypomastigote stage of Trypanosoma cruzi Y infected in monkey LLC-MK2 cells assessed as late apoptotic cells at 5 uM measured after 24 hrs by Annexin-V-FITC/propidium iodide staining based flow cytometric method (reference value: 0.27%); type: functional

Cruzipain (Trypanosoma cruzi), sequence (P25779 123-467 limits assumed): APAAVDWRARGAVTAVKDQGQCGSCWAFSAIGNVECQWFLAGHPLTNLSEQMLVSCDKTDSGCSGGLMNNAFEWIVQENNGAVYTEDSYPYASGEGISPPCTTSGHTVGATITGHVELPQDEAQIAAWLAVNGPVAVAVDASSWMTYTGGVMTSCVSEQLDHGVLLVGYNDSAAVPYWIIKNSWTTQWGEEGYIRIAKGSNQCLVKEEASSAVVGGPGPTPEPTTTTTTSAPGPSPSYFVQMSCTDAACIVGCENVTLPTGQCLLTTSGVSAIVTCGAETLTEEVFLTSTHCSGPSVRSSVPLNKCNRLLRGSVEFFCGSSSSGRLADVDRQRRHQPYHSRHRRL

In the case of `COc1ccc(-c2cs/c(=N\N=C(/C)c3ccccn3)n2-c2ccccc2)cc1`, the Activity (Trypanosoma cruzi [1]) is reported as 3.61 - 4.8%, the Activity (Trypanosoma cruzi [2]) is reported as 38.6 - 39.6% and the Ratio (Trypanosoma cruzi [3]) is reported as 4 - 5. For the same molecule, the Activity (Trypanosoma cruzi [4]) was 2.3 - 3.48%, the CC50 (Trypanosoma cruzi [5]) was 1.2 µM and the Activity (Trypanosoma cruzi [6]) was 53.8%. The CC50 (Trypanosoma cruzi [7]) was 5 µM, the Activity (Trypanosoma cruzi [8]) was 36.4 - 38.9% and the Activity (Trypanosoma cruzi [9]) was 3.67 - 4.5%. For the same molecule, the Ratio (Trypanosoma cruzi [10]) was 10, the selectivity ratio [11] was 397 to 398 and the inhibition [12] was 48%. For the same molecule, the Activity (Trypanosoma cruzi [13]) was 55.2%, the MNTC [14] was 477 µM and the Activity (Trypanosoma cruzi [15]) was 2.99 - 3.53%.
`C/C(=N\NC(=S)Nc1ccccc1)c1ccccn1` showed an Activity (Trypanosoma cruzi [16]) of 3.6%, an Activity (Trypanosoma cruzi [17]) of 3.55% and a CC50 (Trypanosoma cruzi [5]) of 2.5 µM. The Activity (Trypanosoma cruzi [18]) was 5.4%, the CC50 (Trypanosoma cruzi [7]) was 15.4 µM and the Activity (Trypanosoma cruzi [19]) was 36.8%. The selectivity ratio [11] was 8.4, the MNTC [14] was 21 µM and the Activity (Trypanosoma cruzi [20]) was 36%. For the same molecule, the Activity (Trypanosoma cruzi [21]) was 4.8%.
